Screening results deposited in PubChem BioAssay by several laboratories.
The entries come from a sample that favours hits as a whole.
T cruzi inh: blocks replication of Trypanosoma cruzi. T. cruzi beta-gal in NIH3T3, luminescence, 90 h. inhibition, % (test concentration not listed). 1.4% of 300,000 active;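 active = mean inhibition across valid replicates above about 55%, limit read from the data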;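 also: signal also drops with host cell toxicity which is not excluded here; 0% = plate median of DMSO wells and 100% = zero luminescence signal; higher percent means less beta-gal luminescence so fewer parasites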
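Read-out: Parasite load inhibition, % | Test system: Mouse NIH/3T3 fibroblasts infected with β-gal-expressing T. cruzi Tulahuen C4 | Amount: 5,000 cells/well | Medium: DMEM, 2% fetal bovine serum | Signal: GalScreen β-gal luminescence, detergent lysis, 60 min | Timing: 3 h attach, ≥90 h co-culture | Also added: Tulahuen C4 trypomastigotes, 5000/well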
CHOP inh: blocks CHOP induction under ER stress | CHO-K1 CHOP-promoter luciferase, tunicamycin-induced, 15-18 h | inhibition, % at 10 µM | 3.8% of 220,000 active | AID 2732;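 active = compounds that reduced the stress-induced luciferase reporter signal by more than about 70% of percent inhibition, limit read from the data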;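 also: 0% = tunicamycin plus vehicle and 100% = wells without tunicamycin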
Dynein cargo inh: blocks dynein driven cargo transport along microtubules | 3617.4 mouse cells, GR-EGFP nuclear translocation imaging; test concentration mostly 20 µM; stimulated with dexamethasone, 1 µM; hits give low values | z-score, hits read low | 0.47% of 220,000 active | AID 1381;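 active = plate z-score of nuclear minus cytoplasmic receptor signal below a set negative limit, without overly bright fluorescence or cell loss, cut at about -3.5 in these data, passing the limit was not always enough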;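 also: z-score of nuclear minus cytoplasmic ring GR-EGFP intensity difference per well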
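medium = tetracycline-free induction medium containing charcoal-stripped FBS | also added = 1.0 µM final dexamethasone stimulus | schedule = 48 h induction, 1 h compound, 30 min dex at 37 °C | technique = fixed, Hoechst-stained cells imaged at 10x for EGFP | measure = GR-EGFP nuclear translocation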
UPR XBP1 act: activators of adaptive arm of unfolded protein response (XBP1) | 0.33% of 330,000 active | CHO-XBP1 luciferase reporter, IRE1-XBP1 UPR activation, luminescence; percent of tunicamycin response, DMSO as zero | AID 463104 | activation, % at 20 µM;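 active = versus positive control, 20 µM dose yields 30% or more activation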;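 also: 100% = tunicamycin at 10 µg/mL and 0% = DMSO only wells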
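Assay system: CHO-XBP1 luciferase reporter cells; Schedule: 6 h treatment, 37 °C; Detection: glow luminescence from Steady-Glo reagent; Benchmarks: high control tunicamycin 10 µg/mL final, low control DMSO vehicle only.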
L major viab: reduces viability of Leishmania major promastigotes | AID 1063 | resazurin fluorescence viability | 9% of 200,000 active | inhibition, % at 10 µM; in the data active = inhibition above about 50%;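 also: promastigotes grown with compound for 44 hours at 28 °C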
CHOP UPR activ: activators of apoptotic arm of unfolded protein response (CHOP) | CHO-CHOP luciferase reporter, UPR activation, luminescence; percent of tunicamycin response over DMSO baseline | activation, % at 10 µM | 0.34% of 330,000 active | AID 449763;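 active = at 10 µM dose, activation of 40% or more, normalized to positive control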;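 also: 100% = tunicamycin at 10 µg/mL and 0% = DMSO alone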
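measured by = luciferase luminescence | assay system = CHO-CHOP cells, stable luciferase reporter of PERK-eIF2a-CHOP signalling | amount = 500 reporter cells seeded per well | timing = 6 h compound exposure at 37 °C after overnight seeding | controls = positive tunicamycin 10 µg/mL, negative DMSO alone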
* hit, by the source's call.

What do the screens show for `Cc1ccc2c(c1)CC(C)N2S(=O)(=O)c1nnc(NC(=O)CC(C)C)s1` (configuration not stated)?
T cruzi inh: -12; UPR XBP1 act: 0; CHOP UPR activ: -2

Results for CCOc1cc(CNCCO)cc(Br)c1OCc1ccc(Cl)cc1 ?
T cruzi inh: 2; CHOP inh: 75*; Dynein cargo inh: 5.8; UPR XBP1 act: 9; L major viab: 101*; CHOP UPR activ: 3

What do the screens show for `COc1c(Cl)cc(Cl)cc1C(=O)Nc1ccc(CN2CCCCC2)cc1`?
T cruzi inh: 56*; CHOP inh: -12; Dynein cargo inh: -0.19; UPR XBP1 act: 3; L major viab: 100*; CHOP UPR activ: 0

How did Cn1nnnc1SCc1ccc([N+](=O)[O-])cc1 do in these assays?
T cruzi inh: -15; CHOP inh: -27; Dynein cargo inh: 0.67; UPR XBP1 act: 4; L major viab: 0; CHOP UPR activ: 2

How did Cc1ccc(S(=O)(=O)Nc2ccc(N3CCN(C)CC3)nc2)cc1 do in these assays?
T cruzi inh: 58*; CHOP inh: 0; Dynein cargo inh: -0.8; UPR XBP1 act: 2; L major viab: 7; CHOP UPR activ: 0

How did CCOC(=O)c1c(-c2ccc(C)o2)csc1NC(=O)CSc1nnnn1-c1ccccc1 do in these assays?
T cruzi inh: 60*; CHOP inh: -14; Dynein cargo inh: -2.7; UPR XBP1 act: -4; L major viab: 0; CHOP UPR activ: -1

What do the screens show for `Cc1cccc(OCCOC(=O)CN2C(=O)NC3(CCCC3)C2=O)c1`?
T cruzi inh: -26; UPR XBP1 act: -2; CHOP UPR activ: -1

What do the screens show for `ClCc1ncc(-c2ccc(Cl)cc2)o1`?
T cruzi inh: -21; CHOP inh: -81; Dynein cargo inh: -0.96; UPR XBP1 act: 2; L major viab: 9; CHOP UPR activ: 2

How did COc1ccc(/C=C2\SC(=S)N(Cc3cccnc3)C2=O)cc1C do in these assays?
T cruzi inh: -5; CHOP inh: 88*; Dynein cargo inh: -0.26; UPR XBP1 act: 1; L major viab: 16; CHOP UPR activ: 3

What do the screens show for `Cc1ccc(OCC(O)CNCc2ccc(F)cc2)cc1` (configuration not stated)?
T cruzi inh: 56*; UPR XBP1 act: -6; CHOP UPR activ: 0

How did COc1ccc(NS(=O)(=O)c2ccc(NC(=O)c3ccc(Br)cc3)cc2)nn1 do in these assays?
T cruzi inh: -2; CHOP inh: 24; Dynein cargo inh: -0.8; UPR XBP1 act: -1; L major viab: -20; CHOP UPR activ: 0

How did O=C(Cc1ccc(Cl)cc1Cl)NCc1cccnc1 do in these assays?
T cruzi inh: -2; UPR XBP1 act: 2; CHOP UPR activ: 0

How did CCC(C)(C)NC(=O)C(c1cccn1C)N(C(=O)Cn1nnc2ccccc21)c1ccc(NC(C)=O)cc1 (configuration not stated) do in these assays?
T cruzi inh: 7; CHOP inh: 8; Dynein cargo inh: 0.86; UPR XBP1 act: -5; L major viab: 0; CHOP UPR activ: 1

How did CC1CCc2c(sc(NC(=O)Cn3cnc([N+](=O)[O-])n3)c2C(N)=O)C1 (configuration not stated) do in these assays?
T cruzi inh: 68*; CHOP inh: 39; Dynein cargo inh: 1.5; UPR XBP1 act: 0; L major viab: 40; CHOP UPR activ: -1

Results for COc1ccc(S(=O)(=O)N2CCCC(C(=O)NCCC(C)C)C2)cc1 (configuration not stated) ?
T cruzi inh: 6; CHOP inh: 25; Dynein cargo inh: -0.35; UPR XBP1 act: -1; L major viab: -3; CHOP UPR activ: -1

Results for CCC(=O)Nc1cc2nn(-c3ccc(C)cc3)nc2cc1C ?
T cruzi inh: -1; CHOP inh: 91*; Dynein cargo inh: 0.09; UPR XBP1 act: -6; L major viab: -4; CHOP UPR activ: -5

How did CCOc1ccccc1N1C(=O)c2ccc(S(=O)(=O)c3ccc(C(=O)O)cc3)cc2C1=O do in these assays?
T cruzi inh: -9; UPR XBP1 act: -3; CHOP UPR activ: -2
